Laboratory results as given in ChEMBL document CHEMBL1125826, “Synthesis and biological activity of 5-amino- and 5-hydroxyquinolones, and the overwhelming influence of the remote N1-substituent in determining the structure-activity relationship” (1991).
In brackets after ≈: the same amount, converted by molar mass.

How the values were obtained:
Type in all cases: functional
[1] = target: DNA gyrase (Escherichia coli) (UniProt P0AES6+P0AES4); assay: Minimum inhibitory concentration against Escherichia coli DNA-gyrase in supercoiling assay
[2] = test system: Enterobacter cloacae; assay: Antibacterial activity was determined against gram negative organism, Enterobacter cloacae MA2646; conditions: Enterobacter cloacae; read-out: MIC
[3] = test system: Escherichia coli; assay: Antibacterial activity was determined against gram negative organism, Escherichia coli vogel; conditions: Escherichia coli; read-out: MIC
Outline: (§1)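 MIC (µg/mL) by standard microtitration against a panel of 10 Gram-positive and Gram-negative organisms; values averaged from multiple experiments.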

[4] = test system: Escherichia coli; assay: The in vivo potency was determined in female charles river CD-1 mice infected with Escherichia coli after peroral administration; conditions: Escherichia coli, po; read-out: PD50
Outline: (§2)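 Acute lethal systemic infection in female CD-1 mice, 16 mice per route; single dose given orally by gavage at the time of challenge; median protective dose (PD50, mg/kg) determined.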

[5] = test system: Escherichia coli; assay: The in vivo potency was determined in female charles river CD-1 mice infected with Escherichia coli after sc administration; conditions: Escherichia coli, sc; read-out: PD50
Outline: (§3)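 Acute lethal systemic infection in female CD-1 mice, 16 mice per route; single subcutaneous dose given at the time of challenge; median protective dose (PD50, mg/kg) determined.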

[6] = test system: Bacteria; assay: (§4) MIC ratio measured as the mean MICs of gram-negative bacteria
Outline: (§5)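 Geometric mean of the microtitration MICs (µg/mL) over the Gram-negative organisms, and separately over the Gram-positive organisms, of the 10-strain panel; individual MICs averaged from multiple experiments.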

[7] = test system: Bacteria; assay: (§6) MIC ratio measured as the mean MICs of gram-positive bacteria; outline: as §5
[8] = test system: Klebsiella pneumoniae; assay: Antibacterial activity was determined against gram negative organism, Klebsiella pneumoniae MGH-2; conditions: Klebsiella pneumoniae; read-out: MIC; outline: as §1
[9] = test system: Streptococcus pneumoniae; assay: The in vivo potency was determined in female charles river CD-1 mice infected with Streptococcus pneumoniae after peroral administration; conditions: Streptococcus pneumoniae, po; read-out: PD50; outline: as §2
[10] = test system: Streptococcus pneumoniae; assay: The in vivo potency was determined in female charles river CD-1 mice infected with Streptococcus pneumoniae after sc administration; conditions: Streptococcus pneumoniae, sc; read-out: PD50; outline: as §3
[11] = test system: Streptococcus pyogenes; assay: The in vivo potency was determined in female charles river CD-1 mice infected with Streptococcus pyogenes after peroral administration; conditions: Streptococcus pyogenes, po; read-out: PD50; outline: as §2
[12] = test system: Streptococcus pyogenes; assay: The in vivo potency was determined in female charles river CD-1 mice infected with Streptococcus pyogenes after sc administration; conditions: Streptococcus pyogenes, sc; read-out: PD50; outline: as §3
[13] = test system: Pseudomonas aeruginosa; assay: Antibacterial activity was determined against gram negative organism, Pseudomonas aeruginosa UI-18; conditions: Pseudomonas aeruginosa; read-out: MIC; outline: as §1
[14] = test system: Bacteria; assay: Antibacterial activity was determined against gram negative organism, Providencia rettgeri. M1771; conditions: Bacteria; read-out: MIC; outline: as §1
[15] = test system: Staphylococcus aureus; assay: Antibacterial activity was determined against gram positive organism, Staphylococcus aureus H228; conditions: Staphylococcus aureus; read-out: MIC; outline: as §1
[16] = test system: Streptococcus pneumoniae; assay: Antibacterial activity was determined against gram positive organism, Streptococcus pneumoniae SV-1; conditions: Streptococcus pneumoniae; read-out: MIC; outline: as §1
[17] = test system: Enterococcus faecalis; assay: Antibacterial activity was determined against gram positive organism, Streptococcus faecalis MGH-2; conditions: Enterococcus faecalis; read-out: MIC; outline: as §1
[18] = test system: Staphylococcus aureus; assay: Antibacterial activity was determined against gram positive organism, Staphylococcus aureus UC76; conditions: Staphylococcus aureus; read-out: MIC; outline: as §1
[19] = test system: Streptococcus pyogenes; assay: Antibacterial activity was determined against gram positive organism, Streptococcus pyogenes C203; conditions: Streptococcus pyogenes; read-out: MIC; outline: as §1
[20] = as §4; outline: as §5
[21] = as §6; outline: as §5
[22] = test system: Bacteria; assay: MIC ratio measured as the mean MICs of gram-positive values; outline: as §5
[23] = test system: Bacteria; assay: MIC ratio measured as the mean MICs of gram-negative; outline: as §5

| SMILES | MIC [1] | MIC [2] | MIC [3] | ED50 [4] | ED50 [5] | Geometric mean MIC over Gram-negative bacteria (µg/mL) [6] | Geometric mean MIC over Gram-positive bacteria (µg/mL) [7] | MIC [8] | ED50 [9] | ED50 [10] | ED50 [11] | ED50 [12] | MIC [13] | MIC [14] | MIC [15] | MIC [16] | MIC [17] | MIC [18] | MIC [19] | also measured |
| --- | --- | --- | --- | --- | --- | --- | --- | --- | --- | --- | --- | --- | --- | --- | --- | --- | --- | --- | --- | --- |
| C[C@@H]1CN(c2c(F)c(N)c3c(=O)c(C(=O)O)cn(C4CC4)c3c2F)C[C@H](C)N1 [SPARFLOXACIN] | 2.5 µg/mL (≈ 6.37 µM) | 0.025 µg/mL (≈ 0.0637 µM) | 0.025 µg/mL (≈ 0.0637 µM) | 1 mg/kg | 0.4 mg/kg | 0.087 | 0.05 | 0.05 µg/mL (≈ 0.127 µM) | 17 mg/kg | 17 mg/kg | 14 mg/kg | 13 mg/kg | 0.8 µg/mL (≈ 2.04 µM) | 0.2 µg/mL (≈ 0.51 µM) | 0.05 µg/mL (≈ 0.127 µM) | 0.05 µg/mL (≈ 0.127 µM) | 0.1 µg/mL (≈ 0.255 µM) | 0.013 µg/mL (≈ 0.0331 µM) | 0.1 µg/mL (≈ 0.255 µM) |  |
| CCNCC1CCN(c2c(F)cc3c(=O)c(C(=O)O)cn(C4CC4)c3c2F)C1 (stereo not drawn) [PD-117558] | 0.25 µg/mL (≈ 0.639 µM) | 0.1 µg/mL (≈ 0.255 µM) | 0.05 µg/mL (≈ 0.128 µM) | 4 mg/kg | 1 mg/kg | 0.13 | 0.025 | 0.1 µg/mL (≈ 0.255 µM) | 2 mg/kg | 0.5 mg/kg | 5 mg/kg | 2 mg/kg | 0.4 µg/mL (≈ 1.02 µM) | 0.2 µg/mL (≈ 0.511 µM) | 0.05 µg/mL (≈ 0.128 µM) | 0.025 µg/mL (≈ 0.0639 µM) | 0.025 µg/mL (≈ 0.0639 µM) | 0.013 µg/mL (≈ 0.0332 µM) | 0.025 µg/mL (≈ 0.0639 µM) |  |
| CC1CN(c2c(F)c(N)c3c(=O)c(C(=O)O)cn(C4CC4)c3c2Cl)CC(C)N1 (stereo not drawn) |  | 0.1 µg/mL (≈ 0.245 µM) | 0.05 µg/mL (≈ 0.122 µM) | 2 mg/kg | 1 mg/kg |  |  | 0.2 µg/mL (≈ 0.489 µM) |  |  | 10 mg/kg | 8 mg/kg | 1.6 µg/mL (≈ 3.91 µM) | 0.4 µg/mL (≈ 0.978 µM) | 0.1 µg/mL (≈ 0.245 µM) | 0.1 µg/mL (≈ 0.245 µM) | 0.4 µg/mL (≈ 0.978 µM) | 0.025 µg/mL (≈ 0.0611 µM) | 0.2 µg/mL (≈ 0.489 µM) | Ratio [20]: 0.23; Ratio [21]: 0.11 |
| NC1CCN(c2c(F)c(O)c3c(=O)c(C(=O)O)cn(C4CC4)c3c2F)C1 (stereo not drawn) | 0.5 µg/mL (≈ 1.37 µM) | 0.013 µg/mL (≈ 0.0356 µM) | 0.013 µg/mL (≈ 0.0356 µM) | 2 mg/kg | 0.5 mg/kg |  |  | 0.025 µg/mL (≈ 0.0684 µM) | 107 mg/kg | 18 mg/kg | 90 mg/kg | 11 mg/kg | 0.2 µg/mL (≈ 0.547 µM) | 0.05 µg/mL (≈ 0.137 µM) | 0.1 µg/mL (≈ 0.274 µM) | 0.05 µg/mL (≈ 0.137 µM) | 0.1 µg/mL (≈ 0.274 µM) | 0.025 µg/mL (≈ 0.0684 µM) | 0.05 µg/mL (≈ 0.137 µM) | Ratio [22]: 0.057; Ratio [23]: 0.034 |
